# Screening results as filed in PubChem BioAssay.
# Arr AP2 block – blocks beta-arrestin peptide binding to AP2 adaptin | 0.31% of 340,000 active | AID 504490 | inhibition, % at 10 µM | FITC-arrestin peptide / GST-AP2 beads, flow cytometry; AP2 beta2 appendage carries R879A mutation;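 active = inhibition above a set limit, near 3 SD of compounds lacking own fluorescence, cut at about 54% in these data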
#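 test system = AP2 appendage R879A on GSH beads | buffer or medium = PBS plus Tween 20 (0.05%) and BSA (0.1%) | incubation = 12 min plus 1 h, RT | detection = bead flow cytometry, FITC channel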
# Rtt109 HAT inh – C. albicans Rtt109 histone acetyltransferase inhibition; Q5AAJ8; purified Rtt109/Vps75, ThioGlo CoA-SH fluorescence, 4 h; inhibition, % at 34.9 µM; 0.16% of 330,000 active;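 active = inhibition of at least 50% in every replicate; inconclusive = best replicate reaches 50% inhibition but some replicates fall short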
# Target sequence (Q5AAJ8 whole entry, looked up): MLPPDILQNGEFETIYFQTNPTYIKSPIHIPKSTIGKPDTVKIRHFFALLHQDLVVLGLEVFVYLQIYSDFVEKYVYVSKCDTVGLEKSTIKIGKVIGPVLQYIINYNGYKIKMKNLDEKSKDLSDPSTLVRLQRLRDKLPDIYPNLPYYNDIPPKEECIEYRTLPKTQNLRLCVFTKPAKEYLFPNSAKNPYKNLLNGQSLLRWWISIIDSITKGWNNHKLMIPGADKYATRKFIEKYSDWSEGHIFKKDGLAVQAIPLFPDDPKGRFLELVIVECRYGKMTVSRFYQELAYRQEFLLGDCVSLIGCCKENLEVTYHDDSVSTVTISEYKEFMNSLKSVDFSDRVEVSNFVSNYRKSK
# PAX8 inh HTS – inhibitors of PAX8 transcriptional activity in RMG-I cells; RMG-I TPO-luciferase reporter, SteadyGlo, 24 h; inhibition, % at 12.6 µM; 1.2% of 360,000 active; AID 652154;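 active = mean replicate inhibition at least 60% with every replicate also reaching 60%; inconclusive = only one of the two criteria is met; inactive = mean below 60% and not all replicates reaching 60%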;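 note: luciferase light reporting Pax8 driven TPO promoter activity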
# PfHsp90 set2 – growth inhibition of yeast expressing Plasmodium Hsp90 | S. cerevisiae expressing PfHsp90, BacTiter-Glo ATP, 48 h; yeast lacking PDR1 and PDR3 efflux regulators | inhibition, % at 9.4 µM | 0.32% of 310,000 active;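 active = every replicate shows inhibition above about 80%, whatever the replicate mean, limit read from the data; inconclusive = mean inhibition reaches the set limit but some replicate falls short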
# HIV Env fusion – blocks HIV Env-driven cell-cell fusion | HeLa-JRFL Env/CEM21 cell fusion, luciferase | inhibition, % at 12.3 µM | 1.1% of 360,000 active;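 active = mean replicate inhibition score of at least 50 and every replicate individually at or above 50; inconclusive = only one of the two criteria met; inactive = mean below 50 and not all replicates reaching 50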
# Glyco luc inh – N-linked glycosylation inhibition | 0.23% of 360,000 active | D54 ERlucT glycosylation luciferase reporter, 24 h; percent of 100 nM tunicamycin response | reporter increase, % at 12.5 µM | AID 588692;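 active = mean luciferase reporter signal, scaled so untreated is 0 and the glycosylation-blocking control 100, at or above a set limit in every replicate; inconclusive = mean reaches the limit but not every replicate does; inactive = mean below the limit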;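 note: luciferase carries N-glycosylation sites so blocking glycosylation raises the light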
# Arr-AP2 CP1 – inhibitors of human beta-arrestin and AP2 interaction; shares compounds with Arr AP2 block; GST-AP2 beads, FITC arrestin peptide binding, flow cytometry; GST-fused beta2-adaptin appendage, R879A mutant; inhibition, % at 10 µM; 2% of 1,300 active; AID 504908;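 active = inhibition above a set limit, roughly 3 SD of non-fluorescent compound noise, cut at about 38% in these data; inactive = inhibition at or below that limit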;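 note: loss of bead fluorescence from 50 nM FITC arrestin peptide bound to appendage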
# GST GSH counter – disrupts GST binding to glutathione beads, arrestin-AP2 artifact; shares compounds with Arr AP2 block; GST-fluorescein binding to GSH beads, fluorescence, counter-screen; inhibition, % at 10 µM; 2% of 1,300 active; AID 588338;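 active = inhibition above 50%, about 3 SD of the inhibition seen with non-fluorescent compounds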;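 note: fluorescein maleimide labelled GST captured on 4 micron glutathione beads; higher means more loss of bead fluorescence from quenching or blocked binding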
# Numbers stand for hits; . = inactive; ? = inconclusive; / = no result shown. Rows were chosen to be rich in hits. Some 2.3% of all compounds tested hit in one or more screens of this group.
SMILES,Arr AP2 block,Rtt109 HAT inh,PAX8 inh HTS,PfHsp90 set2,HIV Env fusion,Glyco luc inh,Arr-AP2 CP1,GST GSH counter
Cc1ccc(C(=O)NCC(=O)OCC(=O)c2c(N)n(C)c(=O)n(C)c2=O)s1,74.7,.,/,.,/,.,.,.
CCOC(=O)C1=C(COC(=O)Cc2ccc(OC)c(OC)c2)NC(=O)NC1C (stereo not drawn),.,.,.,.,.,.,.,.
Cc1cc(Oc2cccc3c2S(=O)(=O)N(C2CCCC2)CC(COCc2ccccc2)O3)cc(C)c1C (stereo not drawn),57.2,.,.,.,?,.,.,.
O=C(/C=C/c1ccc(Cl)cc1)NC(=S)Nc1ccc(CN2CCOCC2)cc1,104.8,.,.,.,.,.,.,.
Cn1c(N)c(C(=O)COC(=O)c2ccc(Br)o2)c(=O)n(C)c1=O,.,.,/,.,/,.,.,.
CNC[C@@H]1OCCCC[C@H](C)Oc2ccc(NC(=O)NC(C)C)cc2C(=O)N([C@H](C)CO)C[C@H]1C,/,/,.,/,.,/,/,/
Cc1c(C(=O)N/N=C/c2ccc(N(C)C)cc2)[nH]c2ccc(Cl)cc12,90.2,.,.,.,.,.,.,.
Cc1ccccc1OCC(=O)Nc1cccc2nsnc12,101.0,.,/,.,/,.,.,.
COc1ccc(OCC(=O)Nc2ccc3c(c2)nc(CCN2CCC(C)CC2)n3C)cc1,.,.,.,.,.,.,/,/
CC1Cc2ccccc2N1S(=O)(=O)c1cccc(C(=O)NC2CC2)c1 (stereo not drawn),88.5,.,/,.,/,.,.,.
C[C@@H]1CN([C@@H](C)CO)C(=O)CCCn2cc(nn2)CO[C@@H]1CN(C)C(=O)Nc1cccc(Oc2ccccn2)c1,/,/,/,/,.,/,/,/
CCC(=O)N(C)C[C@@H]1Oc2ncc(C#Cc3ccncc3)cc2C(=O)N([C@H](C)CO)C[C@H]1C,/,/,/,/,.,/,/,/
CCCCOc1ccc(C(=O)OCC(=O)c2c(N)n(C)c(=O)n(C)c2=O)cc1,.,.,.,.,/,.,.,.
Cc1cc(NC(=O)c2cccs2)n(-c2nc3ccccc3[nH]2)n1,76.5,.,.,.,.,.,.,.
CN(C)c1ccc(N=c2sc3ccccc3n2C)cc1,62.9,/,/,.,.,.,.,.
CC(C)NC(=O)N1CC(=O)N2[C@H](CO)[C@@H](c3ccc(C#CCN(C)C)cc3)[C@H]2C1,/,/,.,/,/,/,/,/
CCC(=O)N1CC2(C1)CN(CC1CCCCC1)[C@@H](CO)c1c2c2ccc(OC)cc2n1C,/,/,.,/,/,/,/,/
CCOC(=O)C1=C(COC(=O)C(C)(C)Oc2ccc(Cl)cc2)NC(=O)NC1C (stereo not drawn),.,.,.,.,/,.,.,.
CC(C)c1ccc(NC(=O)c2ccccc2NC(=O)C2CCCCC2C(=O)O)cc1 (stereo not drawn),54.0,.,.,.,.,.,.,.
O=C(Nc1cc2c3c(c1)CC(=O)N3CCC2)c1c(F)cccc1F,.,.,.,.,.,.,/,/
C=CC[C@]12N=C(c3ccc(OCCCO)cc3)O[C@H]1c1ccccc1CN(C(=O)c1ccccc1)C2=O,/,/,.,/,.,/,/,/
C[C@@H]1CN([C@H](C)CO)C(=O)Cc2cc(NC(=O)Cc3ccccc3)ccc2O[C@@H]1CN(C)Cc1ccc(-c2ccccc2)cc1,/,/,.,/,.,/,/,/
Cc1cc(NC(=O)c2sccc2C)n(-c2nc3ccccc3[nH]2)n1,.,.,.,.,.,.,.,.
CC(C)c1ccc2[nH]c(O)c(N=NC(=O)c3cccc(S(=O)(=O)Nc4ccccc4Cl)c3)c2c1,99.7,/,.,.,.,.,.,.
Nc1nc(Cl)nc(N(c2ccccc2)c2ccccc2)n1,.,.,.,.,.,.,/,/
